Data taken from ChEMBL document CHEMBL1153738 (J Nat Prod, 2009).
Converted amounts (≈) assume the structure as drawn.

Legend:
[1] = biological target: T1, Neuropeptide Y receptor type 1 (Homo sapiens) (UniProt P25929); experiment: Displacement of [3H]NPY from neuropeptide Y1 receptor in human SK-N-MC cells at 10 ug/ml after 60 mins by scintillation counting; format: cell-based
T1 sequence (whole entry): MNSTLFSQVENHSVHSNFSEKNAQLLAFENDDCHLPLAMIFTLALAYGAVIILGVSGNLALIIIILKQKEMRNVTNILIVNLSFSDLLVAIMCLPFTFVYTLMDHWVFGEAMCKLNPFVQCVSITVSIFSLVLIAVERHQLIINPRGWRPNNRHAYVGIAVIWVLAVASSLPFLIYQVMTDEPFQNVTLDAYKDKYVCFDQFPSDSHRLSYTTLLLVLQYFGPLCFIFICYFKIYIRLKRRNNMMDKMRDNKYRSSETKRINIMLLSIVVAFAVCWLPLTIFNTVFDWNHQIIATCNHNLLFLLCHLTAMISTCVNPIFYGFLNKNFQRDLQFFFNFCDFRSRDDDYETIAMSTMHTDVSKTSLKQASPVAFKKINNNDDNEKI
Method in brief: (§1)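 SK-N-MC neuroblastoma cells, which natively express Y1, were grown to confluence, PBS-washed and equilibrated 15 min at room temperature in DMEM with 0.5% BSA. […] Steps were 30 min each at 37 °C, followed by ice, PBS wash, 1 M NaOH lysis for 30 min and scintillation counting. Results are % specific binding.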

[2] = biological target: T2, Endothelin-1 receptor (Homo sapiens) (UniProt P25101); experiment: Displacement of [3H]BQ-123 from human ETA receptor in human SK-N-MC cells at 100 ug/ml after 60 mins by scintillation counting; format: cell-based
T2 sequence (whole entry): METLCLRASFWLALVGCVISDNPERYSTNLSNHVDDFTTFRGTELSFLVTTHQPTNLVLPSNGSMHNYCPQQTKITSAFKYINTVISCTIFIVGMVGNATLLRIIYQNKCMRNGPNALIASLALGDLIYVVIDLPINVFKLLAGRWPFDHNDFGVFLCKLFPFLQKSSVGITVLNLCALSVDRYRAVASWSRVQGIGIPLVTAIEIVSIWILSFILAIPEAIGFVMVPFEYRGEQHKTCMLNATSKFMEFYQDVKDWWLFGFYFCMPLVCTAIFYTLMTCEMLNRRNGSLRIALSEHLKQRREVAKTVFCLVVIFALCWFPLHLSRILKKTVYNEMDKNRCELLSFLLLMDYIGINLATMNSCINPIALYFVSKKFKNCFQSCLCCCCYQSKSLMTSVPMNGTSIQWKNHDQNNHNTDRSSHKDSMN
Method in brief: (§2)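 Confluent human neuroblastoma SK-N-MC cells, which naturally express ETA, were PBS-washed and held 15 min at room temperature in DMEM with 0.1% BSA. […] Preincubation and incubation were 30 min each at 37 °C. Cells were then put on ice, washed, lysed in 1 M NaOH for 30 min and counted by scintillation. Results are % of specific binding.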

[3] = biological target: T2, Endothelin-1 receptor (Homo sapiens); experiment: Displacement of [3H]BQ-123 from human ETA receptor in human SK-N-MC cells at 10 ug/ml after 60 mins by scintillation counting; format: cell-based; method in brief: as §2
[4] = biological target: T1, Neuropeptide Y receptor type 1 (Homo sapiens); experiment: Displacement of [3H]NPY from neuropeptide Y1 receptor in human SK-N-MC cells at 100 ug/ml after 60 mins by scintillation counting; format: cell-based; method in brief: as §1
Plasmodium falciparum [5] = experiment: Antimalarial activity against Plasmodium falciparum D6 after 24 hrs by microtiter plate assay; format: functional, organism-based; settings: D6, 24 h
Plasmodium falciparum [6] = experiment: Antimalarial activity against Plasmodium falciparum W2 after 24 hrs by microtiter plate assay; format: functional, organism-based; settings: W2, 24 h

| SMILES | Activity [1] [%] | Activity [2] [%] | Activity [3] [%] | Activity [4] [%] | IC50 (Plasmodium falciparum [5]) [µg/mL] | IC50 (Plasmodium falciparum [6]) [µg/mL] |
| --- | --- | --- | --- | --- | --- | --- |
| O=C1C2=C(C3=NCCc4c[nH]c1c43)C1(C=C(Br)C(O)C(Br)=C1)CCN2 (stereo unspecified) | 82 | 100 | 100 | 29 |  |  |
| O=C1C[C@H]2S[C@H]3C[C@]2(C=C1Br)C1=C(N3)C(=O)c2[nH]cc3c2C1=NCC3 | 90 | 79 | 100 | 40 |  |  |
| CN(C)CCc1c[nH]c2ccc(Br)cc12 | 100 | 89 | 97 | 76 |  |  |
| CC/C=C/C(CC)CCC[C@@]1(CC)C[C@H](CC)[C@H](CC(=O)OC)OO1 (stereo partly specified) | 100 | 88 | 100 | 100 |  |  |
| CC(=O)OC(C)C(OC(C)=O)C(CCCCCCCCCCCCC1=CC(C)OC1=O)C(=O)O (stereo unspecified) | 100 | 79 | 98 | 86 |  |  |
| CC(C)C[C@H]1NC(=O)[C@@H](Cc2ccccc2)NC(=O)[C@@H](CC(C)C)NC(=O)[C@H](NC(=O)[C@@H](Cc2ccccc2)NC(=O)C(C)C)[C@H](C)OC(=O)[C@H](CO)NC(=O)[C@@H]([C@H](C)O)NC1=O | 100 | 96 | 99 | 18 |  |  |
| Nc1ncc(C2=CCNC(=O)c3[nH]c(Br)c(Br)c32)[nH]1 | 100 | 68 | 78 | 81 |  |  |
| C/C=C1\NC(=O)[C@H](Cc2ccccc2)NC(=O)[C@@H](C(C)C)NC(=O)[C@@H]([C@@H](C)CC)NC(=O)[C@H](NC(=O)[C@H](NC(=O)[C@H](CCCN)NC(=O)[C@H]2CCCN2C(=O)[C@H](NC(=O)[C@@H](NC(=O)[C@@H](NC(=O)[C@H](NC(=O)CCCC(C)(C)O)C(C)C)[C@@H](C)O)C(C)C)C(C)C)[C@@H](C)CC)[C@H](C)OC(=O)[C@H](C(C)C)NC1=O |  |  |  |  | 1.5 (≈ 1 µM) | 1.2 (≈ 0.803 µM) |
| N=C(NCCCCCCNC(=N)NC(=N)Nc1ccc(Cl)cc1)NC(=N)Nc1ccc(Cl)cc1 | 100 | 79 | 100 | 81 |  |  |
| Nc1nc([C@H]2[C@H](CNC(=O)c3cc(Br)c[nH]3)[C@@H](CNC(=O)c3cc(Br)c[nH]3)[C@@H]2c2c[nH]c(N)n2)c[nH]1 | 95 | 80 | 100 | 12 |  |  |
| CC/C=C/C(CC)CCC[C@@]1(CC)C[C@H](CC)[C@H](CC(=O)O)OO1 (stereo partly specified) | 100 | 68 | 100 | 56 |  |  |
| CN(C)CCc1c[nH]c2cc(Br)c(Br)cc12 | 100 | 62 | 100 | 17 |  |  |
